Two compounds from article PMC4575845 (Journal of biomolecular screening, 2015) can be followed below.

Converted amounts (≈) assume the structure as drawn. “Also recorded” adds a separate entry of the source.

A word on the MIC: it is the lowest concentration found to suppress growth. Broadly, the IC50 is the midpoint of a concentration-inhibition curve.

Data set [1] deals with Streptococcus pneumonia (ATCC 49619). Nature of the data set: Broth microdilution MIC. Type of data set: cell-based. The note with it: Streptococcus pneumoniae, ATCC49619.
The test system of data set [2] is Enterococcus faecalis (ATCC 29212). Nature of the data set: Broth microdilution MIC. The data set is classed as cell-based. The note with it: ATCC29212. A general note: In broth dilution the organism is exposed to a series of concentrations in liquid medium.
The test system of data set [3] is S. pneumoniae. Nature of the data set: Time-kill study. The data set is classed as cell-based, Streptococcus pneumoniae. The note with it: 4x MIC. In a few lines: (§1)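 Time-kill per CLSI M26-A, with compound at 4× MIC (broth microdilution MIC per CLSI M7-A7). Medium: Brain Heart Infusion or Trypticase Soy Broth, with or without 3% lysed horse blood. Viable counts by plating for CFU at 0, 2, 4, 6 and 24 h versus compound-free control cultures.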

For data set [4], the system named is NIH/3T3 cells. Nature of the data set: MTT in vitro cytotoxicity test. The following applies: 25–800 µg/mL, 24 h. The data set is classed as cell-based.
In data set [5] the test system is E. faecalis. Nature of the data set: Time-kill study. The note with it: 4x MIC, 0-24 h. Type of data set: cell-based, Enterococcus faecalis. In a few lines:
as §1

Data set [6] has as its target T1, P. aeruginosa GluRS (Pseudomonas aeruginosa, UniProt Q9XCL6).
T1 sequence (Q9XCL6 1-494): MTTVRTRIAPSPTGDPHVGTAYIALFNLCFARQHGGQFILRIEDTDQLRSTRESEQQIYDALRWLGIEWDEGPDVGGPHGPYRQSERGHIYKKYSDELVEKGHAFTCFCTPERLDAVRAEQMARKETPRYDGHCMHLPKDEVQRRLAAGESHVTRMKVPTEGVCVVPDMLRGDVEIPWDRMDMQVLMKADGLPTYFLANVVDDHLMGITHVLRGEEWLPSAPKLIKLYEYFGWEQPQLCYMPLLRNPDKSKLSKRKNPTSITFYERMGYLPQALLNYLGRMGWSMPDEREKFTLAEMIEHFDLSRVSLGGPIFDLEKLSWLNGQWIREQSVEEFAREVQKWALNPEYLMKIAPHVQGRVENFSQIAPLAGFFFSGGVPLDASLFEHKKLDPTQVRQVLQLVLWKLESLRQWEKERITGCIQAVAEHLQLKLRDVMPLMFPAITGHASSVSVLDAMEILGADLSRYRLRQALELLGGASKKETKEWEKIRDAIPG
Nature of the data set: SPA-based tRNA aminoacylation assay. The data set is classed as biochemical. In a few lines:
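P. aeruginosa GluRS was expressed in E. coli Rosetta 2(DE3) from pET101 and Ni-NTA purified. Final mix: 50 mM Tris-HCl pH 7.5, 8 mM MgCl2, 1.25 mM ATP, 1 mM spermine, 1 mM DTT, 100 µM [3H]Glu, 0.1 µM enzyme. Compound (200–0.4 µM) preincubated 15 min ambient; E. coli tRNA (0.75 µM tRNAGlu) added; 1 h 37 °C; EDTA stop. Poly-L-lysine yttrium silicate SPA beads (citrate pH 2.0), 1 h RT, scintillation count.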

Data set [7] deals with T1, P. aeruginosa GluRS. Nature of the data set: Binding mode assay. Type of data set: biochemical. The following applies: for mode of inhibition with respect to ATP: IC50 at ATP 25-1000 µM, Glu 100 µM; for mode of inhibition with respect to Glu: IC50 at Glu 25-300 µM, ATP held constant. In a few lines: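 IC50 by the same SPA aminoacylation assay, with 0.05 µM P. aeruginosa GluRS and compound at 200–0.4 µM final, preincubated 15 min RT. Started with E. coli tRNA (0.75 µM tRNAGlu), 1 h at 37 °C, EDTA stop. DMSO-only positive controls. ATP series 25–1000 µM at 100 µM Glu. Glu series 25–300 µM at constant saturating ATP. Sigmoidal dose–response fit; mode inferred from IC50 change versus substrate level.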

Data set [8] relates to S. aureus. The data set can be described thus: Time-kill study. Type of data set: cell-based, Staphylococcus aureus. The note with it: 4x MIC.
The subject of data set [9] is Staphylococcus aureus (ATCC 29213). Nature of the data set: Broth microdilution MIC. The data set is classed as cell-based. The following applies: ATCC29213.

`O=C(Nc1ccc(-c2cc(C(F)(F)F)nn2-c2ccccc2)cc1)Nc1ccc(F)cc1F` [BT_03F04, 1-(2,4-difluorophenyl)-3-{4-[1-phenyl-3-(trifluoromethyl)-1H-pyrazol-5-yl]phenyl}urea] had an MIC in data set [1] of 8 µg/mL (≈ 17.5 µM). Besides, the minimal inhibitory concentration (MIC) in data set [2] was 2 µg/mL (≈ 4.36 µM). In data set [3] (0-24 h), the bacteriostatic or bactericidal result is “bacteriostatic” and the “decrease in colony-forming units (CFUs) compared to the control” value is 2–3 log10. Further, the “cytotoxicity (MTT)” value in [4] was “not observed to be toxic”. In addition, in data set [5], the bacteriostatic or bactericidal entry is “bacteriostatic” and the “decrease in colony-forming units (CFUs) compared to the control” value is 2–3 log10. Moreover, half-maximal inhibition in data set [6] (IC50) required 21.9 µM. Besides, in data set [7], the “mode of inhibition with respect to ATP” value is “noncompetitive” and the “mode of inhibition with respect to Glu” value is given as “noncompetitive”.
With `CC1(C)SC(=S)N(/N=C/C=C/c2ccc([N+](=O)[O-])o2)C1N(O)C(=O)Nc1cccc(Cl)c1` (centres unmarked) [BT_04B09, 3-(3-chlorophenyl)-1-(5,5-dimethyl-3-{(E)-[(2E)-3-(5-nitrofuran-2-yl)prop-2-en-1-ylidene]amino}-2-thioxo-1,3-thiazolidin-4-yl)-1-hydroxyurea], the MIC in data set [1] and in [9] was 32 µg/mL (≈ 64.5 µM) each time. In addition, the bacteriostatic or bactericidal result in [3] (0-24 h) and in data set [8] (0-24 h) was “bactericidal” each time. Also, in data set [3] (all times tested), the “inhibition of growth in time-kill” value was “completely”. For the same compound, the regrowth in time-kill entry in data set [8] (at 24 h) is reported as “some regrowth”. In addition, the “cytotoxicity (MTT)” value in data set [4] is “not observed to be toxic”. Moreover, the IC50 in data set [6] came to 24.9 µM. Moreover, in [7], the “mode of inhibition with respect to ATP” value is “noncompetitive; also recorded: remain constant”. The “mode of inhibition with respect to Glu” value in data set [7] is given as “competitive”.
